# Measurements gathered from unrelated publications.
# Compare with care: the assays were run in different laboratories.
# Target: Serine/threonine-protein kinase PLK1 (PLK1, Homo sapiens, UniProt P53350)
SMILES,effect on,mode,method,tested at,quantity,result
CC#CC(=O)N1CCC[C@H]1c1nc(-c2ccc(C(=O)Nc3ccccn3)cc2)c2c(N)nccn12,enzyme activity,inhibitor,,1 µM,inhibition,36%
N#Cc1ccc(NC(=O)Nc2ccccc2)cc1,cell-free assay,,competition with immobilised ligand,25 µM,remaining binding,93%
COc1ccc2oc(-c3ccc4nc(N)oc4c3)c/c(=N\c3ccccc3NC(=O)CCN)c2c1,binding,,,1 µM,remaining binding,98%
Cc1ccc(NC(=O)c2ccnc(C(F)(F)F)c2)cc1-c1cc(OCCO)nc(N2CCOCC2)c1,binding,,,1 µM,remaining binding,94%
CCCCC(=O)Nc1ccc(-c2ccc3ncn(CCC)c(=O)c3c2)cn1,binding,,competition with immobilised ligand,0.5 µM,remaining binding,100%
COc1ccc2[nH]c3c4[nH]c5ccc(OC)cc5c4c4c(c3c2c1)C(=O)NC4=O,binding,,,1 µM,remaining binding,90%
C1=C/COCc2cc(ccc2OCCN2CCCC2)Nc2nccc(n2)-c2cccc(c2)COC/1,binding,,,0.1 µM,remaining binding,100%
C=CC(=O)N1CCC([C@@H]2CCNc3c(C(N)=O)c(-c4ccc(Oc5ccccc5)cc4)nn32)CC1,enzyme activity,inhibitor,,1 µM,inhibition,31%
